Source: ChEMBL document CHEMBL1629439, “High-throughput identification of antibacterials against methicillin-resistant Staphylococcus aureus (MRSA) and the transglycosylase” (Bioorg Med Chem, 2010)
In brackets after ≈: the same amount, converted by molar mass. Values belong to the molecule of their own block, whether it stands above or below them.

Tests used:
[1] = system: Stenotrophomonas maltophilia; experiment: Antimicrobial activity against Stenotrophomonas maltophilia ATCC 13637 after 18 to 24 hrs by alamar blue assay; assay type: functional; details: Stenotrophomonas maltophilia, ATCC 13637; read-out: MIC
How it was run: (§1)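 Broth microdilution per NCCLS in Mueller-Hinton broth, 8-point twofold dilutions, 384-well format. Exponential-phase cells at 5 × 10^5 cells/ml incubated with compound 18–24 h at 37 °C, then 20% Alamar blue added and fluorescence read. MIC90 taken as the lowest concentration preventing at least 90% bacterial growth.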

[2] = system: Staphylococcus aureus; experiment: Antimicrobial activity against methicillin-resistant Staphylococcus aureus isolate NTUH4722 after 18 to 24 hrs by alamar blue assay; assay type: functional
How it was run: (§2)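 Broth microdilution per NCCLS standard, Mueller-Hinton broth, 8-point twofold dilutions; exponentially growing cells at 5 10^5 cells/ml with compound, 18–24 h at 37 C; 20% Alamar blue added, fluorescence read; MIC90 taken as lowest concentration preventing at least 90% growth.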

[3] = system: Acinetobacter baumannii; experiment: Antimicrobial activity against Acinetobacter baumannii ATCC 49139 after 18 to 24 hrs by alamar blue assay; assay type: functional; details: Acinetobacter baumannii, ATCC 49139; read-out: MIC; how it was run: as §1
[4] = system: Mycolicibacterium smegmatis; experiment: Antimicrobial activity against Mycobacterium smegmatis BCRC 11565 after 18 to 24 hrs by alamar blue assay; assay type: functional; details: Mycolicibacterium smegmatis, BCRC 11565; read-out: MIC; how it was run: as §1
[5] = system: Serratia marcescens; experiment: Antimicrobial activity against Serratia marcescens ATCC 14756 after 18 to 24 hrs by alamar blue assay; assay type: functional; details: Serratia marcescens, ATCC 14756; read-out: MIC; how it was run: as §1
[6] = Inhibition of transglycosylase assessed as inhibition of NBD- labelled lipid II polymerization
How it was run: (§3)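 100 µM NBD-labelled lipid II incubated 30 min with full-length PBP (EC, SA or Mtb) and 10 ng/µl N-acetylmuramidase in 50 mM Tris-HCl pH 8.0, 10 mM MgCl2, 0.1% Triton X-100, 10% DMSO, 15% MeOH. Supernatant run on anion-exchange HPLC with 20 mM–0.5 M ammonium acetate gradient. Inhibition calculated from substrate peak-area percentage. IC50 determined. S. aureus strains share one SA enzyme.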

[7] = system: Staphylococcus aureus; experiment: Antimicrobial activity against Staphylococcus aureus ATCC 29213 after 18 to 24 hrs by alamar blue assay
[8] = system: Pseudomonas aeruginosa; experiment: Antimicrobial activity against Pseudomonas aeruginosa ATCC 25619 after 18 to 24 hrs by alamar blue assay; assay type: functional; details: Pseudomonas aeruginosa, ATCC 25619; read-out: MIC; how it was run: as §1
[9] = system: Staphylococcus aureus; experiment: Antimicrobial activity against methicillin-resistant Staphylococcus aureus ATCC 33592 after 18 to 24 hrs by alamar blue assay; assay type: functional; details: Staphylococcus aureus, ATCC 33592; read-out: MIC; how it was run: as §2
[10] = system: Staphylococcus aureus; experiment: Antimicrobial activity against oxacillin- and methicillin-resistant Staphylococcus aureus isolate Sa-OXA-R2 after 18 to 24 hrs by alamar blue assay; assay type: functional; how it was run: as §2
[11] = system: Escherichia coli; experiment: Antimicrobial activity against Escherichia coli ATCC […] after 18 to 24 hrs by alamar blue assay; assay type: functional; details: Escherichia coli; read-out: MIC; how it was run: as §1
[12] = system: Bacillus subtilis; experiment: Antimicrobial activity against Bacillus subtilis ATCC 23857 after 18 to 24 hrs by alamar blue assay; assay type: functional; how it was run: as §1
[13] = Inhibition of transglycosylase assessed as inhibition of NBD- labelled lipid II polymerization at 100 uM; how it was run: as §3
[14] = Displacement of fluorescein-labeled moenomycin from transglycosylase at 100 uM after 30 mins by fluorescence anisotropy binding assay

SMILES: O=C(Nc1cc(Cl)cc(C(=O)c2ccc(Cl)cc2)c1Cl)c1cc(Br)cc(Br)c1O
- MIC [1]: 16 µg/mL (≈ 27.7 µM)
- MIC [2]: 8 µg/mL (≈ 13.8 µM)
- MIC [3]: 16 µg/mL (≈ 27.7 µM)
- MIC [4]: 0.5 µg/mL (≈ 0.864 µM)
- MIC [5]: 16 µg/mL (≈ 27.7 µM)
- IC90 [6]: 100 µM
- MIC [7]: 0.5 µg/mL (≈ 0.864 µM)
- MIC [8]: 16 µg/mL (≈ 27.7 µM)
- MIC [9]: 2 µg/mL (≈ 3.46 µM)
- MIC [10]: 8 µg/mL (≈ 13.8 µM)
- MIC [11]: 8 µg/mL (≈ 13.8 µM)
- MIC [12]: < 0.03 µg/mL

SMILES: O=C(c1ccc(Cl)cc1)c1cc(NC(=O)c2cc(Br)cc(Br)c2O)ccc1Br
- MIC [1]: 16 µg/mL (≈ 27.2 µM)
- MIC [2]: ≤ 0.03 µg/mL
- MIC [3]: 16 µg/mL (≈ 27.2 µM)
- MIC [4]: 0.5 µg/mL (≈ 0.85 µM)
- MIC [5]: 16 µg/mL (≈ 27.2 µM)
- IC90 [6]: 100 µM
- MIC [7]: ≤ 2 µg/mL
- MIC [8]: 16 µg/mL (≈ 27.2 µM)
- MIC [9]: ≤ 2 µg/mL
- MIC [10]: ≤ 0.03 µg/mL
- MIC [11]: 8 µg/mL (≈ 13.6 µM)
- MIC [12]: < 0.03 µg/mL

SMILES: Cc1ccc(C(C)C)cc1Oc1ccc(Cl)cc1NC(=O)c1cc(Cl)ccc1O
- MIC [1]: 16 µg/mL (≈ 37.2 µM)
- MIC [2]: ≤ 0.03 µg/mL
- MIC [3]: 16 µg/mL (≈ 37.2 µM)
- MIC [4]: 0.5 µg/mL (≈ 1.16 µM)
- MIC [5]: 16 µg/mL (≈ 37.2 µM)
- IC90 [6]: 100 µM
- MIC [7]: 0.5 µg/mL (≈ 1.16 µM)
- MIC [8]: 16 µg/mL (≈ 37.2 µM)
- MIC [9]: 0.5 µg/mL (≈ 1.16 µM)
- MIC [10]: ≤ 0.03 µg/mL
- MIC [11]: 8 µg/mL (≈ 18.6 µM)
- MIC [12]: < 0.03 µg/mL

SMILES: O=C(c1ccc(NC(=O)c2cc(Br)cc(Br)c2O)c(Cl)c1)c1cccs1
- MIC [1]: 16 µg/mL (≈ 31 µM)
- MIC [2]: ≤ 0.03 µg/mL
- MIC [3]: 16 µg/mL (≈ 31 µM)
- MIC [4]: 0.5 µg/mL (≈ 0.97 µM)
- MIC [5]: 16 µg/mL (≈ 31 µM)
- IC90 [6]: > 100 µM
- MIC [7]: 4 µg/mL (≈ 7.76 µM)
- MIC [8]: 16 µg/mL (≈ 31 µM)
- MIC [9]: 4 µg/mL (≈ 7.76 µM)
- MIC [10]: ≤ 0.03 µg/mL
- MIC [11]: 8 µg/mL (≈ 15.5 µM)
- MIC [12]: < 0.03 µg/mL

SMILES: O=C(Nc1cc(Cl)ccc1Oc1ccc(Cl)c2ccccc12)c1cc(I)cc(I)c1O
- MIC [1]: 16 µg/mL (≈ 23.7 µM)
- MIC [2]: ≤ 0.03 µg/mL
- MIC [3]: 16 µg/mL (≈ 23.7 µM)
- MIC [4]: 0.5 µg/mL (≈ 0.74 µM)
- MIC [5]: 16 µg/mL (≈ 23.7 µM)
- IC90 [6]: 50 µM
- MIC [7]: 4 µg/mL (≈ 5.92 µM)
- MIC [8]: 16 µg/mL (≈ 23.7 µM)
- MIC [9]: ≤ 2 µg/mL
- MIC [10]: ≤ 0.03 µg/mL
- MIC [11]: 8 µg/mL (≈ 11.8 µM)
- MIC [12]: < 0.03 µg/mL

SMILES: O=C(Nc1ccc(NS(=O)(=O)c2ccc(Cl)cc2)cc1Cl)c1cc(Cl)ccc1O
- MIC [1]: 16 µg/mL (≈ 33.9 µM)
- MIC [2]: ≤ 0.03 µg/mL
- MIC [3]: 16 µg/mL (≈ 33.9 µM)
- MIC [4]: 0.5 µg/mL (≈ 1.06 µM)
- MIC [5]: 16 µg/mL (≈ 33.9 µM)
- IC90 [6]: > 100 µM
- MIC [7]: 16 µg/mL (≈ 33.9 µM)
- MIC [8]: 16 µg/mL (≈ 33.9 µM)
- MIC [9]: 32 µg/mL (≈ 67.8 µM)
- MIC [10]: ≤ 0.03 µg/mL
- MIC [11]: 8 µg/mL (≈ 17 µM)
- MIC [12]: < 0.03 µg/mL

SMILES: Cc1ccc(C(=O)c2cc(Cl)cc(NC(=O)c3cc(Br)cc(Br)c3O)c2Cl)cc1
- MIC [1]: 16 µg/mL (≈ 28.7 µM)
- MIC [2]: > 4 µg/mL
- MIC [3]: 16 µg/mL (≈ 28.7 µM)
- MIC [4]: 0.5 µg/mL (≈ 0.896 µM)
- MIC [5]: 16 µg/mL (≈ 28.7 µM)
- IC90 [6]: 100 µM
- MIC [7]: > 4 µg/mL
- MIC [8]: 16 µg/mL (≈ 28.7 µM)
- MIC [9]: > 4 µg/mL
- MIC [10]: > 4 µg/mL
- MIC [11]: 8 µg/mL (≈ 14.3 µM)
- MIC [12]: < 0.03 µg/mL

- inhibition [13]: 0%
- inhibition [14]: 93%
SMILES: CCn1cc(C(=O)O)c(=O)c2cc(F)c(N3CCN(C(=O)c4cccc(C)c4)CC3)cc21

SMILES: O=C(Nc1ccc(Oc2ccc(Cl)cc2)c(Cl)c1)c1cc(Br)cc(Br)c1O
- MIC [1]: 16 µg/mL (≈ 30.1 µM)
- MIC [2]: 0.25 µg/mL (≈ 0.47 µM)
- MIC [3]: 16 µg/mL (≈ 30.1 µM)
- MIC [4]: 0.5 µg/mL (≈ 0.94 µM)
- MIC [5]: 16 µg/mL (≈ 30.1 µM)
- IC90 [6]: 100 µM
- MIC [7]: 0.5 µg/mL (≈ 0.94 µM)
- MIC [8]: 16 µg/mL (≈ 30.1 µM)
- MIC [9]: 0.25 µg/mL (≈ 0.47 µM)
- MIC [10]: 0.5 µg/mL (≈ 0.94 µM)
- MIC [11]: 8 µg/mL (≈ 15 µM)
- MIC [12]: < 0.03 µg/mL

SMILES: Cc1ccc(C(C)C)c(Oc2ccc(Cl)cc2NC(=O)c2cc(Cl)cc(Cl)c2O)c1
- MIC [1]: 16 µg/mL (≈ 34.4 µM)
- MIC [2]: ≤ 0.03 µg/mL
- MIC [3]: 16 µg/mL (≈ 34.4 µM)
- MIC [4]: 0.5 µg/mL (≈ 1.08 µM)
- MIC [5]: 16 µg/mL (≈ 34.4 µM)
- IC90 [6]: 50 µM
- MIC [7]: 1 µg/mL (≈ 2.15 µM)
- MIC [8]: 16 µg/mL (≈ 34.4 µM)
- MIC [9]: 0.25 µg/mL (≈ 0.538 µM)
- MIC [10]: ≤ 0.03 µg/mL
- MIC [11]: 8 µg/mL (≈ 17.2 µM)
- MIC [12]: < 0.03 µg/mL

- inhibition [13]: 0%
- inhibition [14]: 90%
SMILES: O=C(Nc1ccc(C(F)(F)F)cc1)N1CCN(c2nc(CCc3ccccc3)nc3sc4c(c23)CCCC4)CC1

SMILES: Cc1ccc(C(C)C)c(Oc2ccc(Cl)cc2NC(=O)c2cc(I)cc(I)c2O)c1
- MIC [1]: 16 µg/mL (≈ 24.7 µM)
- MIC [2]: ≤ 0.03 µg/mL
- MIC [3]: 16 µg/mL (≈ 24.7 µM)
- MIC [4]: 0.5 µg/mL (≈ 0.772 µM)
- MIC [5]: 16 µg/mL (≈ 24.7 µM)
- IC90 [6]: 50 µM
- MIC [7]: 4 µg/mL (≈ 6.18 µM)
- MIC [8]: 16 µg/mL (≈ 24.7 µM)
- MIC [9]: 0.5 µg/mL (≈ 0.772 µM)
- MIC [10]: ≤ 0.03 µg/mL
- MIC [11]: 8 µg/mL (≈ 12.4 µM)
- MIC [12]: < 0.03 µg/mL

SMILES: O=C(Nc1cc(S(=O)(=O)c2ccc(Cl)cc2)ccc1Cl)c1cc(I)cc(I)c1O
- MIC [1]: 16 µg/mL (≈ 23.7 µM)
- MIC [2]: ≤ 0.03 µg/mL
- MIC [3]: 16 µg/mL (≈ 23.7 µM)
- MIC [4]: 0.5 µg/mL (≈ 0.742 µM)
- MIC [5]: 16 µg/mL (≈ 23.7 µM)
- IC90 [6]: 100 µM
- MIC [7]: 8 µg/mL (≈ 11.9 µM)
- MIC [8]: 16 µg/mL (≈ 23.7 µM)
- MIC [9]: 8 µg/mL (≈ 11.9 µM)
- MIC [10]: ≤ 0.03 µg/mL
- MIC [11]: 8 µg/mL (≈ 11.9 µM)
- MIC [12]: < 0.03 µg/mL
